# ChEMBL document CHEMBL4616603, “Luciferase-based HMG-CoA reductase degradation assay for activity and selectivity profiling of oxy(lano)sterols” (Bioorg Med Chem, 2020)
# Active and inactive are the calls of the source. The rule behind the calls is not given here.
# Key:
# Assay type in all cases: cell-based
# [1] = molecular target: T1, 3-hydroxy-3-methylglutaryl-coenzyme A reductase (Homo sapiens) (UniProt P04035); test: (§1) Induction of human HMGCR-dCat-ELuc degradation expressed in HEK293 cells assessed as reduction in luciferase activity after 4 hrs by luciferase reporter assay
# T1 sequence (whole entry): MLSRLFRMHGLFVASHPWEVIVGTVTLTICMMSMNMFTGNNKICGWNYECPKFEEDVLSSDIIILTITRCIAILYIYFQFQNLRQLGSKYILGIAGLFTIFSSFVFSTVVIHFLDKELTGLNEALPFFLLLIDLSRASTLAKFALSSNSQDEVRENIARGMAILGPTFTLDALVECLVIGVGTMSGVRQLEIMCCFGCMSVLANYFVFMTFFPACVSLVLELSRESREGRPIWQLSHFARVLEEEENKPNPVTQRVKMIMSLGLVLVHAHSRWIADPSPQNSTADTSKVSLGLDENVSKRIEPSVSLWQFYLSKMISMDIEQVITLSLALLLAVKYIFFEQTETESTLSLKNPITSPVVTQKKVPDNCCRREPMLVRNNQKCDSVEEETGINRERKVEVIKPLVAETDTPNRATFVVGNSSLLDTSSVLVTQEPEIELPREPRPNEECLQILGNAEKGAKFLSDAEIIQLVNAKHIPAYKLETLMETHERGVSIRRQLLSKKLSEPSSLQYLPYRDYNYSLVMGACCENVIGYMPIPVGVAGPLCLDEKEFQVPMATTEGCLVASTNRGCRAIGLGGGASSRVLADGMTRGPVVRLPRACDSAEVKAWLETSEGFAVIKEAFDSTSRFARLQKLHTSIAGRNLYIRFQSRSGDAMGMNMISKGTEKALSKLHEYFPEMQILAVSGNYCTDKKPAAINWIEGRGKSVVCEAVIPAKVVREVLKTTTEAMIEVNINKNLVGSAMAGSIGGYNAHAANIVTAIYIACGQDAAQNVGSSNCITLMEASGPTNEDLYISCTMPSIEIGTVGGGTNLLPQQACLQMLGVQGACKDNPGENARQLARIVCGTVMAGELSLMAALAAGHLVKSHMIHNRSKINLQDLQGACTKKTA
# Method in brief: (§2)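 HEK293 clone stably expressing HMGCR-dCat-ELuc, kept under 0.4 mg/mL G418 and picked from limiting-dilution clones. Cells exposed to compound for 4 h, then luciferase activity read as a measure of reporter protein level. Compounds came from 10 mM DMSO stocks (ethanol stock for 25HC). SD of triplicate experiments.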
# [2] = molecular target: T2, Sterol regulatory element-binding protein 1 (Homo sapiens) (UniProt P36956); test: Inhibition of SREBP (unknown origin) expressed in HEK293 cells assessed as reduction in LDLr promotor activity after 24 hrs by luciferase reporter assay
# T2 sequence (whole entry): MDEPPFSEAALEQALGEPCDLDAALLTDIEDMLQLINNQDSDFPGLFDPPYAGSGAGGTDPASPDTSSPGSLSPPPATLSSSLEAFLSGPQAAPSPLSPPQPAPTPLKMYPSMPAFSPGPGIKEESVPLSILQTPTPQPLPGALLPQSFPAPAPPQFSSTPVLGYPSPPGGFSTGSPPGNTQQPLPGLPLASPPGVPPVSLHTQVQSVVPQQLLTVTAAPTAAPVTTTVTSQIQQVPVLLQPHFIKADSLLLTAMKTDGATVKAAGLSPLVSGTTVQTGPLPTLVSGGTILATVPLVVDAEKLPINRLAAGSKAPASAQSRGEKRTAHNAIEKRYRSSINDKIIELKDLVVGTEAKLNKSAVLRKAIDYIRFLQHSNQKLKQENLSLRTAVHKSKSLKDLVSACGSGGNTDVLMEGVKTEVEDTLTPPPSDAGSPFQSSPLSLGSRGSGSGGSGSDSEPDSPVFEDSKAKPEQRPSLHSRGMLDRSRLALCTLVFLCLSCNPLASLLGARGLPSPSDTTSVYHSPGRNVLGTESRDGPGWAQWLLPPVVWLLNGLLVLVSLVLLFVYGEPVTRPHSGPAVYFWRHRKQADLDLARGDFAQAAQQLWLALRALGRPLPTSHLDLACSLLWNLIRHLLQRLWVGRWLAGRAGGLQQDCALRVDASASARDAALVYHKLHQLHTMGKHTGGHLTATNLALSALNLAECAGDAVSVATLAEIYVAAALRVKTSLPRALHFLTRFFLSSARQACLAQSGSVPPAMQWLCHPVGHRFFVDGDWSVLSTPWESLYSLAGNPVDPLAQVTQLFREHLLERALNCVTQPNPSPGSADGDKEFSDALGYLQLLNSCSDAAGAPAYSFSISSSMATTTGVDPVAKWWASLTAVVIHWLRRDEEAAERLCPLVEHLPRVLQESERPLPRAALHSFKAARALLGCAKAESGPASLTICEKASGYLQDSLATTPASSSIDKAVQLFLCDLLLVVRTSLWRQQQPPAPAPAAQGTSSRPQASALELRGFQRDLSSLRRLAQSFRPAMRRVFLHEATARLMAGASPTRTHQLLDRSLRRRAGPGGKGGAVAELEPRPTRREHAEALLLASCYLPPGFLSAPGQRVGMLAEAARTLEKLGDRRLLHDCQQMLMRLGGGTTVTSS
# Method in brief: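 HEK293 cells transiently co-transfected with pGL4-LDLr-luciferase and pCMV-beta-galactosidase. After 24 h the medium was changed to DMEM with 10% LPDS, compounds were added, and culture continued for 24 h. Luciferase was read and normalized to beta-galactosidase activity. Mean ± SD, n = 3.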
# [3] = molecular target: T3, 3-hydroxy-3-methylglutaryl-coenzyme A reductase (Homo sapiens, UniProt P04035); test: as §1; method in brief: as §2
# T3 sequence (P04035 whole entry): T1 sequence (whole entry)
# [4] = molecular target: T1, 3-hydroxy-3-methylglutaryl-coenzyme A reductase (Homo sapiens); test: Induction of human HMGCR-dCat-ELuc degradation expressed in HEK293 cells assessed as reduction in luciferase activity measured after 8 hrs in presence of SQS inhibitor TAK-475 by luciferase reporter assay
# Method in brief: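 Stable HEK293 HMGCR-dCat-ELuc clone (G418-selected, single clone) was given graded compound concentrations together with 10 µM TAK-475 (SQS inhibitor) for 8 h. The read-out was luciferase activity. Data are mean and SD of biological replicates, n = 4.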
# [5] = molecular target: T1, 3-hydroxy-3-methylglutaryl-coenzyme A reductase (Homo sapiens); test: Induction of human HMGCR-dCat-ELuc degradation expressed in HEK293 cells assessed as reduction in luciferase activity measured after 8 hrs by luciferase reporter assay
# Method in brief: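 Stable HEK293 clone expressing HMGCR-dCat-ELuc, selected with 0.4 mg/mL G418 and isolated by limiting dilution. Cells were given graded compound concentrations without TAK-475 for 8 h. HMGCR-dCat-ELuc level was read as luciferase activity. Data are mean and SD.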
# [6] = molecular target: T1, 3-hydroxy-3-methylglutaryl-coenzyme A reductase (Homo sapiens); test: Induction of human HMGCR-dCat-ELuc degradation expressed in HEK293 cells assessed as reduction in luciferase activity after 8 hrs by luciferase reporter assay
# Method in brief: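 Stable HMGCR-dCat-ELuc HEK293 clone (G418 0.4 mg/mL selection) treated for 8 h, then assayed for luciferase activity. In some runs, cells were co-treated with the SQS inhibitor TAK-475 at 10 µM. Mean and SD from biological replicates (n = 4 or 8).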
# [7] = molecular target: T1, 3-hydroxy-3-methylglutaryl-coenzyme A reductase (Homo sapiens); test: Induction of human HMGCR-dCat-ELuc degradation expressed in HEK293 cells assessed as reduction in luciferase activity at 10 uM measured at <4 hrs in presence of VCP inhibitor CB5083 by luciferase reporter assay
# Method in brief: (§3)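 Time-course degradation assay in the stable HMGCR-dCat-ELuc HEK293 line. Compound at 10 µM, alone or together with the VCP inhibitor CB5083 at 10 µM, for the indicated times. Reporter level read by luciferase activity.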
# [8] = molecular target: T1, 3-hydroxy-3-methylglutaryl-coenzyme A reductase (Homo sapiens); test: Induction of human HMGCR-dCat-ELuc degradation expressed in HEK293 cells assessed as reduction in luciferase activity at 10 uM measured at <4 hrs by luciferase reporter assay; method in brief: as §3
SMILES,Activity [1],inhibition [2],other results
CC(C)CCC[C@@H](C)[C@H]1CC[C@H]2[C@@H]3C[C@@H](O)[C@@]4(O)C[C@@H](O)CC[C@]4(C)[C@H]3CC[C@]12C,Active,inactive,
CC(C)CCC[C@@H](C)[C@H]1CC[C@@]2(C)C3=C(C(=O)C[C@]12C)[C@@]1(C)CC[C@H](O)C(C)(C)[C@@H]1CC3=O,Active,inactive,
C[C@H](CCCC(C)(C)O)[C@H]1CC[C@H]2[C@@H]3CC=C4C[C@@H](O)CC[C@]4(C)[C@H]3CC[C@]12C,Dose-dependent effect,Active,EC50 [3]: 630 nM
C[C@H](CCCC(C)(C)O)[C@H]1CC[C@H]2[C@@H]3C[C@@H](O)[C@@]4(O)C[C@@H](O)CC[C@]4(C)[C@H]3CC[C@]12C,Active,inactive,
CC(C)CCC[C@@H](C)[C@H]1CC[C@H]2[C@@H]3CC=C4C(C)(C)[C@@H](O)CC[C@]4(C)[C@H]3CC[C@]12C,inactive,inactive,
CC(=O)N1CCN(c2ccc(OCC3COC(Cn4ccnc4)(c4ccc(Cl)cc4Cl)O3)cc2)CC1 (stereo not drawn),,,Activity [4]: inactive; Activity [5]: Dose-dependent effect
COc1cccc([C@H]2O[C@H](CC(=O)N3CCC(CC(=O)O)CC3)C(=O)N(CC(C)(C)COC(C)=O)c3ccc(Cl)cc32)c1OC,,,Activity [6]: inactive
CC(C)OP(=O)(OC(C)C)C(Cc1cc(C(C)(C)C)c(O)c(C(C)(C)C)c1)P(=O)(OC(C)C)OC(C)C [APOMINE],Dose-dependent effect,inactive,Activity [7]: inactive; Activity [8]: Active; EC50 [3]: 470 nM
C[C@H](CCCC(C)(C)O)[C@H]1CC[C@@]2(C)C3=C(CC[C@]12C)[C@@]1(C)CC[C@H](O)C(C)(C)[C@@H]1CC3,Active,Active,
CC(C)CCC[C@@H](C)[C@H]1CC[C@@]2(C)C3=C(CC[C@]12C)[C@@]1(C)CC[C@H](O)C(C)(C)[C@@H]1CC3,inactive,inactive,
C[C@H](CCC1OC1(C)C)[C@H]1CC[C@@]2(C)C3=C(CC[C@]12C)[C@@]1(C)CC[C@H](O)C(C)(C)[C@@H]1CC3 (stereo partly drawn),Active,Active,
C[C@H](CCCC(C)(C)O)[C@H]1CC[C@H]2[C@@H]3CCC4=CC(=O)CC[C@]4(C)[C@H]3CC[C@]12C,inactive,Active,
C[C@H](CCCO)[C@H]1CC[C@@]2(C)C3=C(CC[C@]12C)[C@@]1(C)CC[C@H](O)C(C)(C)[C@@H]1CC3,Active,inactive,
C[C@H](CCC(O)C(C)(C)O)[C@H]1CC[C@@]2(C)C3=C(CC[C@]12C)[C@@]1(C)CC[C@H](O)C(C)(C)[C@@H]1CC3 (stereo partly drawn),Active,Active,
CC(C)CCC[C@@H](C)[C@H]1CC[C@H]2[C@@H]3CC=C4C[C@@H](O)CC[C@]4(CO)[C@H]3CC[C@]12C,inactive,inactive,
